In ChEMBL document CHEMBL1143630, “Successful in silico discovery of novel nonsteroidal ligands for human sex hormone binding globulin” (J Med Chem, 2005):

Key:
[1] = molecular target: T1, Sex hormone-binding globulin (Homo sapiens) (UniProt P04278); assay: In vitro inhibition of [3H]DHT binding to human sex hormone-binding globulin (SHBG); design: concentration or dose not given beside the values
T1 sequence (whole entry): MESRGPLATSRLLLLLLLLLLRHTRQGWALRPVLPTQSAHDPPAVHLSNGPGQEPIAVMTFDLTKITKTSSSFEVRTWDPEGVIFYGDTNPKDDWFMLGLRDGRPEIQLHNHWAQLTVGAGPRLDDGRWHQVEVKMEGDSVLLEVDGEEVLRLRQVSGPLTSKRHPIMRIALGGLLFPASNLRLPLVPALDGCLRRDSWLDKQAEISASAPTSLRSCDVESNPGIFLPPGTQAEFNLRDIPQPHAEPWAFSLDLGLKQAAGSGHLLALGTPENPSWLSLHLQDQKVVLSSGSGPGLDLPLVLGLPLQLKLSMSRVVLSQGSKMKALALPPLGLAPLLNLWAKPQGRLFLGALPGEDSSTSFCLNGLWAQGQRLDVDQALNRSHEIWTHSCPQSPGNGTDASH
Outline: (§1)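 Human pregnancy serum diluted 1:200 (about 1 nM SHBG), stripped of endogenous steroid with dextran-coated charcoal, mixed with [3H]DHT at 10 nM. Triplicate test compound added, incubated overnight at room temperature. Dextran-coated charcoal slurry then added for 10 min at 0°C and centrifuged to separate bound from free label. Bound label counted by scintillation and expressed relative to the no-competitor control.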

[2] = molecular target: T2, Sex hormone-binding globulin (Homo sapiens, UniProt P04278); assay: Inhibitory concentration against [3H]-DHT binding to human sex hormone-binding globulin (SHBG); outline: as §1
T2 sequence (P04278 whole entry): T1 sequence (whole entry)

[3] = molecular target: T1, Sex hormone-binding globulin (Homo sapiens); assay: Relative binding affinity towards human sex hormone-binding globulin (SHBG) compared to estradiol; outline: as §1
[4] = molecular target: T1, Sex hormone-binding globulin (Homo sapiens); assay: Relative binding affinity for human sex hormone-binding globulin (SHBG) compared to testosterone; outline: as §1
[5] = molecular target: T1, Sex hormone-binding globulin (Homo sapiens); assay: Association […] constant for human sex hormone-binding globulin (SHBG)

Structure (SMILES) | Reduction [1] [%] | also measured
CC(=O)Oc1ccc2c(C)c(C[C@H](C)O)c(=O)oc2c1 | 42 | –
C[C@H]1CC[C@H]2[C@@](C)(CO)[C@H](O)CC[C@]2(C)[C@@]12CC[C@@](C)(CO)O2 | 6 | –
O=C(Cc1ccc(O)cc1)c1ccc(O)cc1O | 95 | IC50 [2]: 13.6 µM; relative binding affinity (RBA) [3]: 4530; relative binding affinity (RBA) [4]: 1150; Ka [5]: 1.2e+06 M⁻¹
C[C@H]1CC[C@@H]2[C@](C)(CO)[C@H](O)CC[C@@]2(C)[C@]12CC[C@@]1(CCOC1)O2 | 11 | –
O=C1C=CC2=C3c4ccc(O)cc4OC[C@]3(O)CC2=C1 | 27 | –
COc1cc(/C=C/C(=O)c2c(O)cc(C)oc2=O)ccc1O | 2 | –
CN1CCc2cc(O)c(O)cc2[C@H]1Cc1ccc(O)c(O)c1 | 14 | –
O=C1C=CC2=C3c4cc(O)c(O)cc4C[C@@]3(O)COC2=C1O | 6 | –
Cc1c(CC(=O)N[C@@H](C)C(=O)O)c(=O)oc2cc(O)ccc12 | 0 | –
O=C(Cc1ccc2cccnc2c1)c1ccc(O)cc1O | 0 | –
C[C@H]1CC[C@H]2[C@@](C)(CO)[C@@H](O)CC[C@]2(C)[C@@]12CC[C@](CO)(CC(=O)O)O2 | 2 | –
C=C1CC[C@H]2[C@](C)(CO)[C@H](O)CC[C@@]2(C)[C@@H]1C/C=C1/C(=O)OC[C@H]1O | 7 | –
C=C1CC[C@H]2[C@](C)(CO)[C@H](O)CC[C@@]2(C)[C@@H]1/C=C/C1=CCOC1=O | 0 | –
CC1(C)CC2(CC(C)(C)c3cc(O)c(O)cc32)c2cc(O)c(O)cc21 | 48 | –
Cc1c(CCC(=O)O)c(=O)oc2c(C)c(O)ccc12 | 46 | –
COC(=O)c1ccc(CC(=O)c2ccc(O)cc2O)o1 | 10 | –
CC(=O)c1c(O)c(C)c(O)c2c1OC1=CC(=O)[C@H](C(C)=O)C(=O)[C@]12C | 4 | –
O=C1C=CC2=N[C@@]34CCCC[C@@H]3[C@@H](c3ccc(O)cc3)C=C(c3ccccc3)N4C2=C1 | 0 | –
CC[C@@H](O)c1ccc(OC[C@H](O)CN2CCCCC2)c(OC)c1 | 5 | –
COc1cc([C@H]2OC[C@]3(CO)[C@H](C)[C@H]2C(C)=C[C@@H]3C)ccc1O | 84 | IC50 [2]: 22.4 µM; relative binding affinity (RBA) [3]: 2750; relative binding affinity (RBA) [4]: 696; Ka [5]: 730000 M⁻¹
O=C(/C=C/c1cccnc1)c1ccc(O)cc1 | 57 | –
CC[C@H](NC(=O)Cc1c(C)c2ccc(O)cc2oc1=O)C(=O)O | 0 | –
COc1cc2c(cc1O)CCN(C[C@@H](O)CNCCO)[C@H]2C | 12 | –
C=C1CC[C@H]2[C@](C)(CO)[C@H](O)CC[C@@]2(C)[C@@H]1C/C=C1/C(=O)OC[C@@H]1O | 0 | –
Cc1cc(O)c(C(=O)/C=C/c2ccc(O)c([N+](=O)[O-])c2)c(=O)o1 | 1 | –
CC1=C[C@@H](C)[C@@]2(CO)CO[C@@H](c3ccc(O)cc3)[C@@H]1[C@H]2C | 56 | IC50 [2]: 124 µM; relative binding affinity (RBA) [3]: 493; relative binding affinity (RBA) [4]: 125; Ka [5]: 130000 M⁻¹
C[C@H]1CC[C@@H]2[C@](C)(CO)[C@H](O)CC[C@@]2(C)[C@@]12C[C@@]1(COC(=O)C1)CO2 | 9 | –
COC(=O)c1cc(CC(=O)c2ccc(O)cc2O)c(C)o1 | 0 | –
